B1: tRNA (parent)
chain: GUUCCGUUGGCGUAAUGGUAACGCGUCUCCCUCCUAAGGAGAAGACUGCGGGUUCGAGUCCCGUACGGAACG

Variants at the floor of the assay were thinned out. Where only a bound is given, the exact number is not on record here.

Experimental findings from the RNAGym collection of RNA variant scans (doi:10.1126/science.aae0568) are described below.

The variants in the data set derive from B1. In words: yeast fitness relative to wild type (ratio to wild type); higher = fitter; tRNA-Arg(CCU), competitive growth, 37 C, YPD. A digest of the protocol: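 Changes in genotype frequencies gave Darwinian fitness relative to wild type. Frequencies were read by 100-nucleotide paired-end sequencing of gene amplicons before and after pooled Saccharomyces cerevisiae strains, carrying tRNA-Arg(CCU) gene variants at the native locus, were competed in YPD at 37°C for 24 hours in six replicates. A genotype was kept only with ≥ 100 starting reads, and estimates < 0.5 were set to 0.5.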
As to GUUCCGUUGGCGUAAUGGUAACGCGUCUCCCUCCUCAGGAGAAGACUACGGGUUCGAGUCCCGUAGGGAACG [A36C G48A C66G], the yeast fitness was at most 0.5.
For GUUCCGUUGGCGUAAUGGUAACGCGUCUCCCUCCUGAGGAGAAGACUGCGGGUUCGAGUCCCGUACGGAACG [A36G] the value was 0.993.
For GUUCCGUUGGCGUAAUGGUAACGCGUCUCCCUCCUCAGGAGAAGACACCGGGUGCGAGUCCCGUACGGAACG [A36C U47A G48C U54G], the yeast fitness worked out at 0.544.
As to GUUCCGUUGGCGUAAUGGUAACGCGUCUCCCUCCUCAGGAGAAGACUGAGGGUUCGAGUCCCGUACGGAACG [A36C C49A], the yeast fitness turned out to be 0.563.
The value for GUUCCGUUGGCGUAAUGGUAACGCGUCUCCCUCCUCAGGAGAAGACUGGGGGUUCGAGUCCCGUACGGAACG [A36C C49G] was 0.56; that for GUUCCGUUGGCGUAAUGGUAACGCGUCUCCCUCCUCAGGAGAAGACUGUGGGUUCGAGUCCCGUACGGAACG [A36C C49U] was 0.557; that for GUUCCGUUGGCGUAAUGGUAACGCGUCUCCCUCCUGAGGUGAAGACUGCGGGUUCGAGUCCCGUACGGAACG [A36G A40U] was 0.938.
For GUUCCGUUGGCGUAAUGGUAACGCGUCUCCCUCCUGAGGCGAAGACUGCGGGUUCGAGUCCCGUACGGAACG [A36G A40C], the yeast fitness worked out at 0.961.
For GUUCCGUUGGCGUAAUGGUAACGCGUCUCCCUCCUCAGGAGAAGACACCGGGUGCGAGUCCUGUACGGAACG [A36C U47A G48C U54G C62U] the value was at most 0.5.
Regarding GUUCCGUUGGCGUAAUGGUAACGCGUCUCCCUCCUGAGGAGAGGACUGCGGGUUCGAGUCCCGUACGGAACG [A36G A43G], the yeast fitness turned out to be 0.975.
With GUUCCGUUGGCGUAAUGGUAACGCGUCUCCCUCCUGAGGAGAUGACUGCGGGUUCGAGUCCCGUACGGAACG [A36G A43U], the yeast fitness was found to be 1.01.
The value for GUUCCGUUGGCGUAAUGGUAACGCGUCUCCCUCCUCAGGAGAAGACUGCGGGUUCGAGACCCGUACGGAACG [A36C U59A] was 0.569; that for GUUCCGUUGGCGUAAUGGUAACGCGUCUCCCUCCUCAGGACAAGACUGCGGGUUCGAGUCCCGUACGGAACG [A36C G41C] was 0.579; that for GUUCCGUUGGCGUAAUGGUAACGCGUCUCCCUCCUCAGGAGAAGACUGCGGGUUUGAGUCCCGUCCGGAACG [A36C C55U A65C] was 0.632.
For GUUCCGUUGGCGUAAUGGUAACGCGUCUCCCUCCUGAGGAGCAGACUGCGGGUUCGAGUCCCGUACGCAACG [A36G A42C G68C] the value was 0.608; for GUUCCGUUGGCGUAAUGGUAACGCGUCUCCCUCCUGAGGAGUAGACUGCGGGUUCGUGUCCCGUACGGAACG [A36G A42U A57U], at most 0.5; for GUUCCGUUGGCGUAAUGGUAACGCGUCUCCCUCCUCAGGAGAAGACUGCGGGUUUGAGACCCGUACGGAACG [A36C C55U U59A], at most 0.5.
For GUUCCGUUGGCGUAAUGGUAACGCGUCUCCCUCCUCAGGAGAAGACACCGGGUGCGAGUCCCGUCCAGAACG [A36C U47A G48C U54G A65C G67A], the yeast fitness was at most 0.5.
The value for GUUCCGUUGGCGUAAUGGUAACGCGUCUCCCUCCUCAGGAGAACACUGCGCGUUCGAGUCCCGUACGGAACG [A36C G44C G51C] was at most 0.5; that for GUUCCGUUGGCGUAAUGGUAACGCGUCUCCCUCCUCAGGAGAAGACUGCGGGUACGAGUCGCGUACGGAACG [A36C U54A C61G] was 0.635.
With GUUCCGUUGGCGUAAUGGUAACGCGUCUCCCUCCUCAGGAGAAGACUGCGGGUUCGAGUCCCGUACGCAACG [A36C G68C], the yeast fitness came to 0.591.
Turning to GUUCCGUUGGCGUAAUGGUAACGCGUCUCCCUCCUCAGGAGAAGACACCGGGUGCGAGUGCCGUACGGAACG [A36C U47A G48C U54G C60G], the yeast fitness was at most 0.5.
Consider GUUCCGUUGGCGUAAUGGUAACGCGUCUCCCUCCUCAGGAGAAGACUGCGGGUUCGAGUCCCCUACGGAACG [A36C G63C], for which the yeast fitness worked out at 0.558.
For GUUCCGUUGGCGUAAUGGUAACGCGUCUCCCUCCUGAGGAGGAGAGUGCGGGUUCGAGUCCCGUACGCAACG [A36G A42G C46G G68C], the yeast fitness was at most 0.5.
In the case of GUUCCGUUGGCGUAAUGGUAACGCGUCUCCCUCCUCAGGAGAAGACUGCGGGUGCGAGUCCCGUACGGAACG [A36C U54G], the yeast fitness stood at 0.522.
The value for GUUCCGUUGGCGUAAUGGUAACGCGUCUCCCUCCUCAGGAGAAGACUGCGGGUUUGAGUCCCGUACGCAGCG [A36C C55U G68C A70G] was at most 0.5.
The value for GUUCCGUUGGCGUAAUGGUAACGCGUCUCCCUCCUCAGCAGAAGACUGCGGGUUCGAGUCCCGUCCGGAACG [A36C G39C A65C] was 0.598; that for GUUCCGUUGGCGUAAUGGUAACGCGUCUCCCUCCUCAGGACAAGACUGCGGGUUCGAGUCUCGUACGGAACG [A36C G41C C61U] was at most 0.5.
The value for GUUCCGUUGGCGUAAUGGUAACGCGUCUCCCUCCUCAGGAGAAGACUGCGGGUUCGAGUCUCGUUCGGAACG [A36C C61U A65U] was at most 0.5.
Regarding GUUCCGUUGGCGUAAUGGUAACGCGUCUCCCUCCUCAGGAGAAGACUGUGGGUUUGAGUCCGGUACGCAACG [A36C C49U C55U C62G G68C], the yeast fitness was at most 0.5.
With GUUCCGUUGGCGUAAUGGUAACGCGUCUCCCUCCUCAGGAGAAGACUGCGGGUUCGAGUCACGUACGGAACG [A36C C61A], the yeast fitness stood at 0.523.
Regarding GUUCCGUUGGCGUAAUGGUAACGCGUCUCCCUCCUCAGGAGAAGACACCGGGUUCGAGUCUCGUACGGAACG [A36C U47A G48C C61U], the yeast fitness was at most 0.5.
As to GUUCCGUUGGCGUAAUGGUAACGCGUCUCCCUCCUCAGGAGAAAACUGCGGGUUCGAGUCCCGUACGGACCG [A36C G44A A70C], the yeast fitness was at most 0.5.
Regarding GUUCCGUUGGCGUAAUGGUAACGCGUCUCCCUCCUCAGGAGAAGACUGCGGAUUCGAGUCACGUACGGAACG [A36C G52A C61A], the yeast fitness was at most 0.5.
With GUUCCGUUGGCGUAAUGGUAACGCGUCUCCCUCCUGAGGAGGAGAGUGCGGGUUCGAGUCCCGUACGGAACG [A36G A42G C46G], the yeast fitness was 0.698.
As for GUUCCGUUGGCGUAAUGGUAACGCGUCUCCCUCCUCAGGAGAAGACUGCGGGUUCGACUCCUGUACGGAACG [A36C G58C C62U], the yeast fitness was at most 0.5.
The value for GUUCCGUUGGCGUAAUGGUAACGCGUCUCCCUCCUGAGGAGCAGACUGCGGGUUCGAGUCCCGUACGGUACG [A36G A42C A69U] was 0.744.
